Assay results of several laboratories.
Each line is one published result; the experiments were not run side by side. ≈ marks a conversion by molar mass, not a printed value.

Structure (SMILES) | organism | assay | test system | conditions | endpoint | result
O=C(Nc1ccccc1-c1ccc(F)c(F)c1)c1nccnc1C(F)(F)F | Diaporthe citri | microbial growth | – | – | EC50 | > 100 µg/mL
O=C1NC(=S)N/C1=C\c1ccc(-c2ccc(N(c3ccccc3)c3ccccc3)cc2)c2ccccc12 | Streptococcus pyogenes | microbial growth, broth dilution | ATCC19615 | – | MIC | > 1000 µg/mL
C/C(O)=C1\C(=O)C(CC(C)C)N(C(=O)C=Cc2ccccc2)C1=O (centres unmarked) | Stenotrophomonas maltophilia | microbial growth | ATCC13637 | – | MIC | > 200 µg/mL
CC(C(=O)O)N1C2=NC(c3ccc(Cl)cc3)C3=C(OC(C)(C)OC3=O)N2NC1(C)c1ccccc1O (centres unmarked) | Streptococcus pyogenes | microbial growth | ATCC19615 | 10 µg/mL, 24 h | inhibition zone | 8 mm
O=C(N[C@H](CCc1ccccc1)C(=O)c1cc(Cc2ccccc2)on1)[C@H](Cc1ccccc1)NC(=O)N1CCOCC1 | Leishmania infantum | parasite growth | – | intracellular, amastigote | IC50 | > 64 µM
O=C1C(=Cc2cc(O)cc(O)c2)Oc2ccccc21 | Streptococcus mutans | microbial growth | UA159 | 50 µM | inhibition | 30%
O=C1NC(=S)N/C1=C\c1c2ccccc2c(-c2ccc(N(c3ccccc3)c3ccccc3)cc2)c2ccccc12 | Streptococcus pyogenes | microbial killing, broth dilution | ATCC19615 | – | MBC | > 1000 µg/mL
CCCCC(=O)N1C(=O)/C(=C(/C)O)C(=O)C1CC(C)C (centres unmarked) | Stenotrophomonas maltophilia | microbial growth | ATCC13637 | – | MIC | > 200 µg/mL
CCOC(=O)C1=C(C)N2NC(c3ccccc3O)N(C(Cc3c[nH]c4ccccc34)C(=O)O)C2=NC1c1ccc(Cl)cc1 (centres unmarked) | Streptococcus pyogenes | microbial growth | ATCC19615 | 15 µg/mL, 24 h | inhibition zone | 32 mm
Fc1ccc(Nc2c(Cn3cccn3)nc3ccccn23)cc1 | Leishmania infantum | parasite growth | – | intracellular, amastigote | IC50 | > 64 µM
O=C1NC(=S)S/C1=C\c1c2ccccc2c(-c2ccc(N(c3ccccc3)c3ccccc3)cc2)c2ccccc12 | Streptococcus mutans | microbial killing, broth dilution | ATCC25175 | – | MBC | > 1000 µg/mL
CCCCCCC/C=C/C(=O)N1C(=O)/C(=C(\O)c2ccc(F)cc2)C(=O)C1CC(C)C (centres unmarked) | Stenotrophomonas maltophilia | microbial growth | ATCC13637 | – | MIC | 50 µg/mL (≈ 116 µM)
CC(C(=O)O)N1c2nc(-c3ccc(Cl)cc3)c(C#N)c(=O)n2NC1(C)c1ccccc1O (centres unmarked) | Streptococcus pyogenes | microbial growth | ATCC19615 | 10 µg/mL, 24 h | inhibition zone | 16 mm
c1ccc(-c2c(-c3ccccn3)nc3n2CCC3)cc1 | Leishmania infantum | parasite growth | – | 5 days, intracellular, amastigote | EC50 | 2 µM
O=C(N[C@@H](Cc1ccccc1)C(=O)c1nc2ccccc2o1)[C@H](Cc1ccccc1)NC(=O)N1CCOCC1 | Leishmania infantum | parasite growth | – | intracellular, amastigote | IC50 | > 64 µM
COc1ccc(-c2c(-c3ccccn3)nc3n2CCC3)cc1OC | Leishmania infantum | parasite growth | – | 5 days, intracellular, amastigote | EC50 | 2 µM
O=C1C(=Cc2ccccc2)Oc2ccccc21 | Streptococcus mutans | microbial growth | UA159 | 50 µM | inhibition | 80%
O=C(N[C@@H](Cc1ccccc1)C(=O)c1cc(-c2ccccc2)on1)[C@H](Cc1ccccc1)NC(=O)N1CCOCC1 (single isomer, unassigned) | Leishmania infantum | parasite growth | – | intracellular, amastigote | IC50 | > 64 µM

Structure (SMILES) | organism | assay | test system | conditions | endpoint | result
Fc1ccc(Nc2c(-c3ccccn3)nc3ccccn23)cc1 | Leishmania infantum | parasite growth | – | intracellular, amastigote | IC50 | 8.11 µM
CN[C@H](CC(C)C)C(=O)N[C@H]1C(=O)N[C@@H](CC(N)=O)C(=O)N[C@H]2C(=O)N[C@H]3C(=O)N[C@H](C(=O)N[C@H](C(=O)O)c4cc(O)cc(O)c4-c4cc3ccc4O)[C@H](O)c3ccc(c(Cl)c3)Oc3cc2cc(c3O[C@@H]2O[C@H](CO)[C@@H](O)[C@H](O)[C@H]2O[C@H]2C[C@](C)(N)[C@H](O)[C@H](C)O2)Oc2ccc(cc2Cl)[C@H]1O | Streptococcus pyogenes | microbial killing | – | – | MBC | > 32 µg/mL
O=C(O)CN1C(=O)/C(=C/c2ccc(-c3ccc(N(c4ccccc4)c4ccccc4)cc3)cc2)SC1=S | Streptococcus mutans | microbial killing, broth dilution | ATCC25175 | – | MBC | > 1000 µg/mL
CC(=O)C1=C(C)N2NC(C)(c3ccccc3O)N(C(Cc3c[nH]c4ccccc34)C(=O)O)C2=NC1c1ccc(Cl)cc1 (centres unmarked) | Streptococcus pyogenes | microbial growth | ATCC19615 | 15 µg/mL, 24 h | inhibition zone | 32 mm
O=C(O)CN1C(=O)/C(=C/c2ccc(-c3ccc(N(c4ccccc4)c4ccccc4)cc3)c3ccccc23)NC1=S | Streptococcus pyogenes | microbial growth, broth dilution | ATCC19615 | – | MIC | > 1000 µg/mL
C[Si](C)(C)c1cc(C(=O)[C@H](Cc2ccccc2)NC(=O)[C@H](Cc2ccccc2)NC(=O)N2CCOCC2)no1 (mixture of isomers) | Leishmania infantum | parasite growth | – | intracellular, amastigote | IC50 | > 64 µM
O=C(O)CN1C(=O)/C(=C/c2c3ccccc3c(-c3ccc(N(c4ccccc4)c4ccccc4)cc3)c3ccccc23)SC1=S | Streptococcus pyogenes | microbial killing, broth dilution | ATCC19615 | – | MBC | > 1000 µg/mL
Cc1ccc2nc(-c3ccccc3)c(CNc3cccc(C(F)(F)F)c3)n2c1 | Leishmania infantum | parasite growth | – | intracellular, amastigote | IC50 | 32 µM
N#Cc1c(-c2ccc(Cl)cc2)nc2n(c1=O)NC(c1ccccc1O)N2C(Cc1c[nH]c2ccccc12)C(=O)O (centres unmarked) | Streptococcus pyogenes | microbial growth | ATCC19615 | 15 µg/mL, 24 h | inhibition zone | 34 mm
CN(c1ccc(F)cc1)c1c(-c2ccccn2)nc2ccccn12 | Leishmania infantum | parasite growth | – | 5 days, intracellular, amastigote | EC50 | 1 µM
O=C(N[C@@H](Cc1ccccc1)C(=O)c1cn(COCc2ccccc2)nn1)[C@H](Cc1ccccc1)NC(=O)N1CCOCC1 | Leishmania infantum | parasite growth | – | intracellular, amastigote | IC50 | > 64 µM
COc1ccc2nc(-c3ccccn3)c(Nc3ccc(F)cc3)n2c1 | Leishmania infantum | parasite growth | – | intracellular, amastigote | IC50 | 2.16 µM
CCOC(=O)C1=C(C)N2NC(C)(c3ccccc3O)N(C(Cc3c[nH]c4ccccc34)C(=O)O)C2=NC1c1ccc(Cl)cc1 (centres unmarked) | Streptococcus pyogenes | microbial growth | ATCC19615 | 10 µg/mL, 24 h | inhibition zone | 17 mm
CCCCCCC/C=C/C(=O)N1C(=O)/C(=C(/C)O)C(=O)C1Cc1ccc(OC(C)(C)C)cc1 (centres unmarked) | Stenotrophomonas maltophilia | microbial growth | ATCC13637 | – | MIC | > 200 µg/mL
CC(=O)C1=C(C)N2NC(c3ccccc3O)N(C(Cc3c[nH]c4ccccc34)C(=O)O)C2=NC1c1ccc(Cl)cc1 (centres unmarked) | Streptococcus pyogenes | microbial growth | ATCC19615 | 15 µg/mL, 24 h | inhibition zone | 30 mm
CC(C)CN(c1ccc(F)cc1)c1c(-c2ccccn2)nc2ccccn12 | Leishmania infantum | parasite growth | – | 5 days, intracellular, amastigote | EC50 | 0.794 µM
O=C1NC(=S)S/C1=C\c1ccc(-c2ccc(N(c3ccccc3)c3ccccc3)cc2)cc1 | Streptococcus mutans | microbial killing, broth dilution | ATCC25175 | – | MBC | > 1000 µg/mL
